Results reported in ChEMBL document CHEMBL1208762, “Enhanced selectivity profile of pyrazole-urea based DFG-out p38alpha inhibitors” (Bioorg Med Chem Lett, 2010).
Converted amounts (≈) assume the structure as drawn.

Tests used:
[1] = target: T1, Mitogen-activated protein kinase 14 (Homo sapiens, UniProt Q16539); assay: Inhibition of unactive p38alpha
Outline: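 Unactive p38α preincubated with compound, then activated by MKK6 and diluted into an MK2 plus substrate mixture (cascade format). IC50 is the mean of three experiments, SD <15%.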

[2] = target: T1, Mitogen-activated protein kinase 14; assay: Inhibition of active p38alpha
Outline: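 Compound preincubated with active p38α; kinase activity then read by adding MK2 and its substrate (cascade format). IC50 is the mean of three experiments, SD <15%.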

CYP2C9 = CYP2C9 (Homo sapiens, UniProt P11712); assay: Inhibition of CYP2C9 at 3 uM; type: ADME
Sequence of CYP2C9 (P11712 whole entry, canonical isoform): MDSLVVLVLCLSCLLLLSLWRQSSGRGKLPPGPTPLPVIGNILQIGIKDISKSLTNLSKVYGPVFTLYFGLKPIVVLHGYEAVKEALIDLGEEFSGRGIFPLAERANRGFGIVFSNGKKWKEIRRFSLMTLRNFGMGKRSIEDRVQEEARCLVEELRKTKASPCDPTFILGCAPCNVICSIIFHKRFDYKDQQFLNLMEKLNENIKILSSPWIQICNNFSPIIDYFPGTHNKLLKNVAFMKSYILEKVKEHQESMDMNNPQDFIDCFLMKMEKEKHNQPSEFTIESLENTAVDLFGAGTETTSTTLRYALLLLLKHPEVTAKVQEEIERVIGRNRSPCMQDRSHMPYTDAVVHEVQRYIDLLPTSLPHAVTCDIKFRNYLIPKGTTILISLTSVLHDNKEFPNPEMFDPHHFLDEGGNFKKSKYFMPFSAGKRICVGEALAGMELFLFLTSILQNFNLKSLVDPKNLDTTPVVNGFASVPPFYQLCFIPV
Outline: (§1)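 Compound tested at 3 µM against a cocktail of CYP1A2, 2C9, 2D6 and 3A4; the result is given as % inhibition for each isoform.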

CYP2D6 = CYP2D6 (Homo sapiens, UniProt P10635); assay: Inhibition of CYP2D6 at 3 uM; type: ADME; outline: as §1
Sequence of CYP2D6 (P10635 whole entry): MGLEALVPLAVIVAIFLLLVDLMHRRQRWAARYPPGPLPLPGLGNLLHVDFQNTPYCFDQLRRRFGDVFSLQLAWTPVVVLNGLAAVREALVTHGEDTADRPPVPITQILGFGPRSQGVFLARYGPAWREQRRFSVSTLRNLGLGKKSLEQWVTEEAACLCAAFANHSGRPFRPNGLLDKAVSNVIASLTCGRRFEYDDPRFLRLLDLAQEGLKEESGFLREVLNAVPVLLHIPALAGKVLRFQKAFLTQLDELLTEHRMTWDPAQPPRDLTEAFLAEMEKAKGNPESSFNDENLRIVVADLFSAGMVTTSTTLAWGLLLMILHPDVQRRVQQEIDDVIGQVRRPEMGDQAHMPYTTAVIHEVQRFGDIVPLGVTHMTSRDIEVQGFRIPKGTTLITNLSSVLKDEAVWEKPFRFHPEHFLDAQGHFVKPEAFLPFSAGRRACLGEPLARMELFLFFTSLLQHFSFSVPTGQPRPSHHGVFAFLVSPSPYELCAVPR

CYP1A2 = target: T2, CYP1A2 (Homo sapiens, UniProt P05177); assay: Inhibition of CYP1A2 at 3 uM; type: ADME; outline: as §1
T2 sequence (P05177 whole entry): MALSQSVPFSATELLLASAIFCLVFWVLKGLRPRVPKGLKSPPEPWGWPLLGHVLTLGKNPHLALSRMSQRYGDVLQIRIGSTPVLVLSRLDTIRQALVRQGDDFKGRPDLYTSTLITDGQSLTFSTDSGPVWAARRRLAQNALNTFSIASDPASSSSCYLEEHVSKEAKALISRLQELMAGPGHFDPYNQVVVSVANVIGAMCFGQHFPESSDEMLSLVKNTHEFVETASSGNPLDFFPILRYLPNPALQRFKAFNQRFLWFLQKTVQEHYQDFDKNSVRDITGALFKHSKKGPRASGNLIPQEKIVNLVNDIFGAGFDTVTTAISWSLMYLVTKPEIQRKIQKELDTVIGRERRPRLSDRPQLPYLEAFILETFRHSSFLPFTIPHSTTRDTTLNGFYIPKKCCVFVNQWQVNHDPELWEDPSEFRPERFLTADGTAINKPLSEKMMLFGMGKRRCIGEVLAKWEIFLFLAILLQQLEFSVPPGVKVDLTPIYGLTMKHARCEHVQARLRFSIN

hERG (KCNH2) = hERG (KCNH2) (Homo sapiens, UniProt Q12809); assay: Displacement of [3H]dofetilide from human ERG at 10 uM; details: probe [3H]dofetilide
Sequence of hERG (KCNH2) (Q12809 whole entry): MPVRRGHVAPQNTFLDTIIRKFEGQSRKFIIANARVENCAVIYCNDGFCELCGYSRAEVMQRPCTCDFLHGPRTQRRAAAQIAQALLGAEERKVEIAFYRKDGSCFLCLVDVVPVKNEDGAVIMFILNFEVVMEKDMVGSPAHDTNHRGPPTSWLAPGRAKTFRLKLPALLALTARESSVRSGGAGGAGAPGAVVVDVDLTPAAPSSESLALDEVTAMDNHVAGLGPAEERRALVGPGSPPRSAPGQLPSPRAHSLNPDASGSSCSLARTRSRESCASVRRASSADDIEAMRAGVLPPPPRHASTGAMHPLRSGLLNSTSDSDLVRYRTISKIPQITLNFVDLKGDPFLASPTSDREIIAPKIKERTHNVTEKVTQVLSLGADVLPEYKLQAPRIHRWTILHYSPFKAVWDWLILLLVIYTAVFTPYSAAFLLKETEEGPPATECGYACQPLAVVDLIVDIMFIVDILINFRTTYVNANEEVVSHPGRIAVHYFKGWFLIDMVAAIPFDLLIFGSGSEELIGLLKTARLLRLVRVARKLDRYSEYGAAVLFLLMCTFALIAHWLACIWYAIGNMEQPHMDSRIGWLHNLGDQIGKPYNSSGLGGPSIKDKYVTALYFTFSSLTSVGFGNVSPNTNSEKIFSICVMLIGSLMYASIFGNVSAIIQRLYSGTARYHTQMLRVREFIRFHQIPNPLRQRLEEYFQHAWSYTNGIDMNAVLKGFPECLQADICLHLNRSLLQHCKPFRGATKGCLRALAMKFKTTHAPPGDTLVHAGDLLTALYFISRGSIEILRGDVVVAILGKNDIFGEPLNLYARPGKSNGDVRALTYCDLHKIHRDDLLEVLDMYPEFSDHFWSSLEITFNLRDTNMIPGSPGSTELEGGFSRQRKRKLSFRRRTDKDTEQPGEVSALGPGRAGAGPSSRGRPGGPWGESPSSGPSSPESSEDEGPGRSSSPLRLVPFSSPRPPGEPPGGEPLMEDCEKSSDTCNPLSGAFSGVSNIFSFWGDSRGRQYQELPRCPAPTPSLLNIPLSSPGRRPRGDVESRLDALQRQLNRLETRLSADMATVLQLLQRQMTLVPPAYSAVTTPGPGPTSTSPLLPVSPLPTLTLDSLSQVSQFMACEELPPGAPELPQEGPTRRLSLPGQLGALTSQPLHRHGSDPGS

[3] = Solubility of the compound in phosphate buffer at pH 6.5 by turbidimetric; type: physicochemical
Outline: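 Kinetic solubility measured turbidimetrically in phosphate buffer at pH 6.5. The value is reported as a range between the minimum and maximum kinetic solubility, in µM.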

[4] = Permeability of the compound by PAMPA method; type: ADME
CYP3A4 = CYP3A4 (Homo sapiens, UniProt P08684); assay: Inhibition of CYP3A4 at 3 uM; type: ADME; outline: as §1
Sequence of CYP3A4 (P08684 whole entry): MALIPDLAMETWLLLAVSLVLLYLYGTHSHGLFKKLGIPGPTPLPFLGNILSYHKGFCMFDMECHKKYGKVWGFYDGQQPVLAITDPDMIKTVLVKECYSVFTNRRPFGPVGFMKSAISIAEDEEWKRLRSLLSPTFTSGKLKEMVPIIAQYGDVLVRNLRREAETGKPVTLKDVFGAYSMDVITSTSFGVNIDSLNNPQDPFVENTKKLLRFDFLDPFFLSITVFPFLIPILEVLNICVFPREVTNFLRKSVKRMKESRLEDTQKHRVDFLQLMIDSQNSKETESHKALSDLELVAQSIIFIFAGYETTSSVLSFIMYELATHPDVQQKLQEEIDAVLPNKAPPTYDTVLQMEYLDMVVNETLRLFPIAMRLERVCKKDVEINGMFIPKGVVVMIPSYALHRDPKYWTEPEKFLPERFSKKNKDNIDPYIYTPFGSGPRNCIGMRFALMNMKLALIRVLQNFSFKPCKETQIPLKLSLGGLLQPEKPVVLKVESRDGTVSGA

T1 sequence (Q16539 whole entry): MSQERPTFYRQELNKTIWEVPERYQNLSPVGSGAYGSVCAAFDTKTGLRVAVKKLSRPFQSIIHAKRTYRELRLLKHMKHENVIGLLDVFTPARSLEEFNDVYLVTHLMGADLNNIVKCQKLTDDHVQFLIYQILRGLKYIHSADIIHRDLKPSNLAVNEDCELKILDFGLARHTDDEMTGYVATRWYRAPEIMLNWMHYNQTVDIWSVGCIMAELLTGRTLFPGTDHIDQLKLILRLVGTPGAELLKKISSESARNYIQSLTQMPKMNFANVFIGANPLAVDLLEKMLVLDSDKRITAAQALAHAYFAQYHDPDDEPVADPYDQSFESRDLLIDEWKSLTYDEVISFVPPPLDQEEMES

| Compound | IC50 [1] | IC50 [2] | further results |
| --- | --- | --- | --- |
| CC(C)(C)c1cc(NC(=O)Nc2ccccc2)n(-c2cccc(CN)c2)n1 | 2850 nM | > 16700 nM |  |
| CC(C)(C)c1cc(NC(=O)Nc2ccccc2)n(-c2cccc(CNC(=O)CNC=O)c2)n1 | 68 nM | 332 nM |  |
| CC(C)(C)c1cc(NC(=O)Nc2ccccc2)n(-c2cccc(CNC(=O)CNC(=O)c3ccco3)c2)n1 | 18 nM | 88 nM |  |
| CC(C)(C)c1cc(NC(=O)Nc2ccccc2)n(-c2cccc(CNC(=O)CN3CCCC3=O)c2)n1 | 68 nM | 296 nM |  |
| CC(C)(C)c1cc(NC(=O)Nc2ccccc2)n(-c2cccc(CNC(=O)CN3CCOC3=O)c2)n1 | 185 nM | 599 nM |  |
| CC(C)(C)c1cc(NC(=O)Nc2ccccc2)n(-c2cccc(CNC(=O)Cn3ccnc3)c2)n1 | 231 nM | 536 nM |  |
| Cc1nccn1CC(=O)NCc1cccc(-n2nc(C(C)(C)C)cc2NC(=O)Nc2ccccc2)c1 | 132 nM | 677 nM |  |
| CC(C)(C)c1cc(NC(=O)Nc2ccccc2)n(-c2cccc(CNC(=O)Cn3cccn3)c2)n1 | 48.8 nM | 135 nM |  |
| Cc1ccn(CC(=O)NCc2cccc(-n3nc(C(C)(C)C)cc3NC(=O)Nc3ccccc3)c2)n1 | 27.9 nM | 201 nM | inhibition at 3 µM (CYP2C9): 5%; inhibition at 3 µM (CYP2D6): 18%; inhibition at 3 µM (CYP1A2): 4%; inhibition at 10 µM (hERG (KCNH2)): 3%; solubility kinetic [3]: 100 µM (≈ 48.6 µg/mL); Papp [4]: 4.8 ×10⁻⁶ cm/s; inhibition at 3 µM (CYP3A4): 26% |
| CC(C)(C)c1cc(NC(=O)Nc2ccccc2)n(-c2cccc(CNC(=O)C3C[C@H]3C(=O)O)c2)n1 (stereo not given in full) | 30 nM | 1100 nM |  |
| CC(C)(C)c1cc(NC(=O)Nc2ccccc2)n(-c2cccc(CNC(=O)C3CCCC[C@H]3C(=O)O)c2)n1 (stereo not given in full) | 57 nM | 3360 nM |  |
| CC(C)(C)c1cc(NC(=O)Nc2ccccc2)n(-c2cccc(CNC(=O)C3CC=CC[C@H]3C(=O)O)c2)n1 (stereo not given in full) | 14 nM | 737 nM |  |

More lines, in order of falling IC50 [1], values ahead:

| IC50 [1] | IC50 [2] | Compound | further results |
| --- | --- | --- | --- |
| 715 nM | 4550 nM | CC(=O)NC1(C(=O)NCc2cccc(-n3nc(C(C)(C)C)cc3NC(=O)Nc3ccccc3)c2)CCCC1 |  |
| 211 nM | 1600 nM | CC(=O)NCC(=O)N(C)Cc1cccc(-n2nc(C(C)(C)C)cc2NC(=O)Nc2ccccc2)c1 |  |
| 176 nM | 2300 nM | CC(C)(C)c1cc(NC(=O)Nc2ccccc2)n(-c2cccc(CNC(=O)CN)c2)n1 |  |
| 176 nM | 287 nM | COC(=O)NCC(=O)NCc1cccc(-n2nc(C(C)(C)C)cc2NC(=O)Nc2ccccc2)c1 |  |
| 169 nM | 441 nM | CC(C)(C)c1cc(NC(=O)Nc2ccccc2)n(-c2cccc(CNC(=O)CNC(=O)c3ccccc3)c2)n1 |  |
| 168 nM | 480 nM | CC(=O)NC(C)C(=O)NCc1cccc(-n2nc(C(C)(C)C)cc2NC(=O)Nc2ccccc2)c1 (stereo not given) |  |
| 108 nM | 649 nM | CC(C)(C)c1cc(NC(=O)Nc2ccccc2)n(-c2cccc(CNC(=O)CNS(C)(=O)=O)c2)n1 |  |
| 78.2 nM | 331 nM | Cc1cc(C)n(CC(=O)NCc2cccc(-n3nc(C(C)(C)C)cc3NC(=O)Nc3ccccc3)c2)n1 |  |
| 51 nM | 205 nM | CC(C)(C)c1cc(NC(=O)Nc2ccccc2)n(-c2cccc(CNC(=O)CNC(=O)c3cccnc3)c2)n1 |  |
| 39 nM | 3680 nM | CC(C)(CC(=O)NCc1cccc(-n2nc(C(C)(C)C)cc2NC(=O)Nc2ccccc2)c1)C(=O)O |  |
| 38 nM | 243 nM | Cc1cc(C(=O)NCC(=O)NCc2cccc(-n3nc(C(C)(C)C)cc3NC(=O)Nc3ccccc3)c2)no1 |  |
| 37 nM | 393 nM | CC(C)(C)c1cc(NC(=O)Nc2ccccc2)n(-c2cccc(CNC(=O)CCC(=O)O)c2)n1 |  |
| 16 nM | 63 nM | CC(C)(C)c1cc(NC(=O)Nc2ccccc2)n(-c2cccc(CNC(=O)Cn3ccccc3=O)c2)n1 | inhibition at 3 µM (CYP2C9): 6%; inhibition at 3 µM (CYP2D6): 21%; inhibition at 3 µM (CYP1A2): 4%; inhibition at 10 µM (hERG (KCNH2)): 9%; solubility kinetic [3]: 50 µM (≈ 24.9 µg/mL); Papp [4]: 12.9 ×10⁻⁶ cm/s; inhibition at 3 µM (CYP3A4): 30% |
| 6 nM | 34 nM | CC(=O)NCC(=O)NCc1cccc(-n2nc(C(C)(C)C)cc2NC(=O)Nc2ccccc2)c1 | inhibition at 3 µM (CYP2C9): 0%; inhibition at 3 µM (CYP2D6): 2%; inhibition at 3 µM (CYP1A2): 5%; inhibition at 10 µM (hERG (KCNH2)): -11%; solubility kinetic [3]: > 200 µM; Papp [4]: 7.38 ×10⁻⁶ cm/s; inhibition at 3 µM (CYP3A4): 0% |
| 5 nM | 6 nM | CC(C)(C)c1cc(NC(=O)Nc2cccc3ccccc23)n(-c2cccc(CNC(=O)CCC(=O)O)c2)n1 |  |
